In brackets after ≈: the same amount, converted by molar mass.
Columns and labels:
[1] = target: T1, Bifunctional epoxide hydrolase 2 (Homo sapiens, UniProt P34913); test: Tested for 50 % inhibitory concentration against human soluble epoxide hydrolase (sEH)
T1 sequence (P34913 whole entry): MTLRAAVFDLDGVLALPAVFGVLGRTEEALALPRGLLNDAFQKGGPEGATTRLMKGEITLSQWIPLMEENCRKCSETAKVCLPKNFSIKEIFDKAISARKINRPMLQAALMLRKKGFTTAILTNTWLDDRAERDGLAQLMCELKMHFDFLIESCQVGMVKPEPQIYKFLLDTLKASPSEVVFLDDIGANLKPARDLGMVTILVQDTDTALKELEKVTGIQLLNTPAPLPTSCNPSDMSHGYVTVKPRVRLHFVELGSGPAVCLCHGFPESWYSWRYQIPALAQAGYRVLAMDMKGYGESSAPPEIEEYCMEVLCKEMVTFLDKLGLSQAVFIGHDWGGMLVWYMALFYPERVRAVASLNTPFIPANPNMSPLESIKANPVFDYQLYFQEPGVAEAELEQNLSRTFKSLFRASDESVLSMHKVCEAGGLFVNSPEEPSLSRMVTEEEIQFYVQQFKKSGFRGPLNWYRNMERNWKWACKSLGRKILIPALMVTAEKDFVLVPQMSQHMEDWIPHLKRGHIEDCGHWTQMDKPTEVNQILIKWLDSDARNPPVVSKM
Summary of the method: (§1)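 Recombinant sEH was expressed in baculovirus and affinity-purified to at least 97% purity. Enzyme was preincubated with inhibitor for 5 min at 30 °C in 0.1 M sodium phosphate, pH 7.4, with 0.1 mg/mL BSA. Racemic 4-nitrophenyl-trans-2,3-epoxy-3-phenylpropyl carbonate was the substrate (40 µM). 4-Nitrophenolate was read at 405 nm for 1 min. Run in triplicate; IC50 from regression of at least five points.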

[2] = target: T2, Bifunctional epoxide hydrolase 2 (Mus musculus, UniProt P34914); test: Tested for 50 % inhibitory concentration against mouse soluble epoxide hydrolase (sEH); summary of the method: as §1
T2 sequence (P34914 whole entry): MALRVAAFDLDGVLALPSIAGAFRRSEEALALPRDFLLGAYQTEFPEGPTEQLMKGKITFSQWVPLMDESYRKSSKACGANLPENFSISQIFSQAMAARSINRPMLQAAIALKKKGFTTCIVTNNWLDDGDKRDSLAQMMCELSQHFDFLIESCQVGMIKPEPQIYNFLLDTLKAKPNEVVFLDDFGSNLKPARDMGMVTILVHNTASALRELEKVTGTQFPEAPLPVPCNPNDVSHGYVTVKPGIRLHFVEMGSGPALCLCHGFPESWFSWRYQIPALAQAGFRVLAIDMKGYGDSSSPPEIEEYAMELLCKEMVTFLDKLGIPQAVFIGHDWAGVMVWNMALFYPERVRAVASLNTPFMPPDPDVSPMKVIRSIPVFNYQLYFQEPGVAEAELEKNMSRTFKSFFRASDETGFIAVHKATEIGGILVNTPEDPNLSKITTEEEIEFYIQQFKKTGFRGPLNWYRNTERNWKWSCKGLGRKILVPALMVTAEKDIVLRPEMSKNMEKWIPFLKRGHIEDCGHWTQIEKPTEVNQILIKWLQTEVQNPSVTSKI

[3] = target: T3, Bifunctional epoxide hydrolase 2 (Homo sapiens) (UniProt P34913); test: Tested for 90 % inhibitory concentration against human soluble epoxide hydrolase (sEH)
T3 sequence (whole entry): T1 sequence (P34913 whole entry)
Summary of the method: (§2)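 Recombinant sEH (human for line 1, mouse for line 2) expressed in baculovirus and affinity-purified to ≥97%. Enzyme was preincubated with inhibitor for 5 min at 30 °C in 0.1 M sodium phosphate, pH 7.4, with 0.1 mg/mL BSA. Racemic 4-nitrophenyl-trans-2,3-epoxy-3-phenylpropyl carbonate (40 µM) was then added, and 4-nitrophenolate was read at 405 nm for 1 min at 30 °C. Assays were run in triplicate.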

[4] = target: T4, Bifunctional epoxide hydrolase 2 (Mus musculus) (UniProt P34914); test: Tested for 90 % inhibitory concentration against mouse soluble epoxide hydrolase (sEH); summary of the method: as §2
T4 sequence (whole entry): T2 sequence (P34914 whole entry)

[5] = Solubility in sodium phosphate buffer (0.1 M, pH 7.4) at 25 degrees C was determined
[6] = Partition coefficient (logP); type: physicochemical; settings: octanol/water
Summary of the method: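 Compound dissolved in buffer-saturated octanol, then mixed with octanol-saturated 0.1 M sodium phosphate buffer, pH 7.4. Shaken 24 h at 23 ± 1.5 °C and centrifuged 5 min at 200g. Each phase was quantified by LC-MS/MS, and log P was taken as log [octanol]/[water]. Triplicate analyses.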

Row | SMILES | IC50 [1] | IC50 [2] | IC90 [3] | IC90 [4] | other results
1 | CCCCCOC(=O)NCCNC(=O)Nc1cccc(Cl)c1 | > 100000 nM |  |  |  | 
2 | O=C(NCCCO)NC1CCCCC1 | > 500000 nM | > 500000 nM |  |  | 
3 | CCOC(=O)CCCCCCCOC(=O)CCCNC(=O)NC12CC3CC(CC(C3)C1)C2 |  |  | 720 nM | 160 nM | 
4 | CCOC(=O)CCCOC(=O)CCCNC(=O)NC12CC3CC(CC(C3)C1)C2 |  |  | 5000 nM | 160 nM | 
5 | CCCCCOC(=O)CCCNC(=O)NC12CC3CC(CC(C3)C1)C2 |  |  |  |  | solubility ([5]; sodium phosphate buffer): 1.69 µg/mL (≈ 4.82 µM)
6 | CC(C)=CCCC(C)CCOC(=O)CCCNC(=O)NC12CC3CC(CC(C3)C1)C2 (configuration not stated) | 110 nM | 50 nM |  |  | 
7 | CCCCCCC(O)CCCNC(=O)Nc1cccc(Cl)c1 (configuration not stated) | 3100 nM | 140 nM |  |  | 
8 | CCCCCCCCCCNC(=O)NC12CC3CC(CC(C3)C1)C2 |  |  |  |  | logP [6]: 5.25; solubility ([5]; sodium phosphate buffer): 0.62 µg/mL (≈ 1.85 µM)
9 | CCOC(=O)CCCCCCCCCCCOC(=O)CCCNC(=O)NC12CC3CC(CC(C3)C1)C2 |  |  | 1800 nM | 630 nM | 
10 | CCCCCOC(=O)CCCNC(=O)NC1CCCCC1 |  |  |  |  | logP [6]: 0.82; solubility [5]: 1.51 µg/mL (≈ 5.06 µM)
11 | CCCCCCC(=O)NCCNC(=O)Nc1cccc(Cl)c1 | > 100000 nM |  |  |  | 
12 | CCOC(=O)Cc1ccc(OC(=O)CCCNC(=O)NC23CC4CC(CC(C4)C2)C3)cc1 | 140 nM | 50 nM |  |  | 
13 | O=C(O)CCCNC(=O)NC12CC3CC(CC(C3)C1)C2 | 37000 nM | 22000 nM |  |  | logP [6]: 0.14; solubility ([5]; sodium phosphate buffer): 7.06 µg/mL (≈ 25.2 µM)
14 | CCCCCCCCCCNC(=O)NC1CCCCC1 |  |  |  |  | logP [6]: 5.44; solubility ([5]; buffer): 0.44 µg/mL (≈ 1.56 µM)
15 | CCOC(=O)CCCCCCCCCCOC(=O)CCCNC(=O)NC12CC3CC(CC(C3)C1)C2 |  |  | 1200 nM | 350 nM | 

Continued, in another order:

Row | IC50 [1] | IC50 [2] | IC90 [3] | IC90 [4] | SMILES | other results
16 | 100 nM | 50 nM |  |  | CCOC(=O)c1ccc(COC(=O)CCCNC(=O)NC23CC4CC(CC(C4)C2)C3)cc1 | 
17 | 200 nM | 50 nM |  |  | CCOC(=O)/C=C/c1ccc(OC(=O)CCCNC(=O)NC23CC4CC(CC(C4)C2)C3)cc1 | 
18 |  |  | 680 nM | 260 nM | CCOC(=O)CCCCCCCCCOC(=O)CCCNC(=O)NC12CC3CC(CC(C3)C1)C2 | 
19 | 1600 nM | 100 nM |  |  | COC(=O)CCCNC(=O)NC12CC3CC(CC(C3)C1)C2 | logP [6]: 0.18; solubility ([5]; sodium phosphate buffer): 1.6 µg/mL (≈ 5.43 µM)
20 |  |  | 9000 nM | 110 nM | CCOC(=O)COC(=O)CCCNC(=O)NC12CC3CC(CC(C3)C1)C2 | 
21 |  |  | 1500 nM | 100 nM | CCOC(=O)CCCCOC(=O)CCCNC(=O)NC12CC3CC(CC(C3)C1)C2 | 
22 | > 100000 nM |  |  |  | CCCCCNC(=O)NCCNC(=O)Nc1cccc(Cl)c1 | 
23 | 6200 nM | 330 nM |  |  | COCCCNC(=O)NC1CCCCC1 | 
24 |  |  | 9000 nM | 630 nM | CCOC(=O)CCOC(=O)CCCNC(=O)NC12CC3CC(CC(C3)C1)C2 | 
25 | > 500000 nM | > 500000 nM |  |  | O=C(O)CNC(=O)NC1CCCCC1 | 
26 | 253000 nM | 90000 nM |  |  | O=C(NCCCCCO)NC1CCCCC1 | 

— ChEMBL document CHEMBL1149149, “Design, synthesis, and biological activity of 1,3-disubstituted ureas as potent inhibitors of the soluble epoxide hydrolase of increased water solubility” (J Med Chem, 2004)
